Source: ChEMBL document CHEMBL4513216, “Probing the Open Global Health Chemical Diversity Library for Multistage-Active Starting Points for Next-Generation Antimalarials” (ACS Infect Dis, 2020)

Experiment: Toxicity liver stage against HepG2, at 10uM
Assay type: cell-based
Parameters: test concentration 10 uM, cell line HepG2-A16-CD81EGFP
Conditions: human, HepG2-A16-CD81EGFP cells; read-out: INHIBITION
Method in brief: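 Uninfected HepG2-A16-CD81EGFP cells, 3 × 10^3 per well, 1536-well, plated on prespotted compound at 10 μM final, parasite-free screening media added to match infected plates; puromycin 10 μM positive, DMSO 0.5% negative; run in parallel with 48 h PbLuc assay at 37 °C, 5% CO2; viability by CellTiter-Glo luminescence, normalized to controls.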

Row | Compound | cytotoxicity at 10 µM
1 | CC(C)CNC(=O)CN(CC(=O)NCC(C)C)S(C)(=O)=O | -12.2%
2 | Cc1cccc2c1nc1n2[C@@H](CNC(=O)c2ccccn2)COC1 | 6.49%
3 | NC(=O)CN1CC(O)c2ccccc2S1(=O)=O (configuration not stated) | 4.37%
4 | COc1ccc(C(=O)Nc2ccccc2-c2ccc(=O)n(C)n2)cc1 | 2.11%
5 | CCOCc1cncc2c1CCN(S(=O)(=O)c1cccc(C)c1)C2 | 13.6%
6 | O=S(=O)(C1CC1)N1CCc2ncnc(-c3ccc(F)cc3)c2CC1 | -66.5%
7 | Cc1nc(N2CCOCC2)nc2c1CCN(c1nccs1)CC2 | 7.37%
8 | Cc1ccc(N2CC[C@@H]3O[C@@H](c4ccncn4)C[C@H]3C2)nn1 | 10.8%
9 | CCN1CCC2(CC1)CN(C(C)=O)c1ccc(C)cc12 | 3.98%
10 | CCC1=NN2C(=N)/C(=C/c3cccc(Cl)c3)C(=O)N=C2S1 | -11.8%
11 | Cc1ccccc1Cn1nnc2cc3c(cc2c1=O)OCCO3 | 1.11%
12 | CCC(C)NC(=O)Cn1ncc2c1c(C)nn2CC (configuration not stated) | 3.24%
13 | CC(C)n1cc(N2CC(C(=O)N3CCc4ccccc4C3)CC2=O)cn1 (configuration not stated) | -153%
14 | CC(C)c1nccn1-c1nccnc1C1CCCN1Cc1cccnc1 (configuration not stated) | 7.77%
15 | Cc1cc(N2CCOC(C)(C(=O)N(C)C)C2)ncn1 (configuration not stated) | -0.277%
16 | CCC(=O)N1CCC(c2ncc3c(n2)CCNC3)CC1 | -22.5%
17 | Cc1ccccc1-c1cncc(C2CCN(S(=O)(=O)N(C)C)CC2)n1 | 0.0706%
18 | CC1(C(=O)NCc2cc(F)cc(F)c2)CCOCC1 | 4.32%
19 | O=c1c2ccccc2nc2n1C(CSc1cccc(C(F)(F)F)c1)CN2 (configuration not stated) | 12.9%
20 | CC(C)N(C(=O)Cn1nnnc1CCc1ccccc1)C(C)C | 7.1%
21 | CCc1ccc2c(c1)C(CCNC(=O)Cc1cccc(F)c1)C(=O)N2 (configuration not stated) | -49.1%
22 | Cc1ccc(-c2noc(CNCC3CN(C)CCO3)n2)cc1F (configuration not stated) | -1.51%
23 | Cc1nc(CN2CCOC3(CCCC3)C2)oc1C | 4.56%

Row | Compound | cytotoxicity at 10 µM
24 | Cc1cc(N(Cc2ccccn2)C2CC2)n2nc(C(F)(F)F)nc2n1 | -5.83%
25 | COc1ccc(CN(C(=O)C2CCCS2)c2ccncc2)cc1 (configuration not stated) | 5.57%
26 | CC(NC(=O)N(C)C1CC1)c1ccc(Oc2cccnc2)c(F)c1 (configuration not stated) | -1.23%
27 | COc1ccccc1CNC(=O)COc1ccc2c(c1)OCC2O (configuration not stated) | -3.75%
28 | C=C(C)CN(CC)C(=O)CN1CCCC1C(=O)N(C)C (configuration not stated) | 8.52%
29 | CCC(O)CN(c1ccccc1)S(=O)(=O)c1cnc(C)s1 (configuration not stated) | -45.6%
30 | CC(C(=O)NC1(C#N)CCCCC1)N1CCc2c(ncn2C)C1 (configuration not stated) | 7.04%
31 | Cc1nnc(CN(C)CC(=O)N2CCCC(C)CC2)n1C (configuration not stated) | 10.6%
32 | Cc1nc(CN2CCCc3cc(OC(F)(F)F)ccc32)oc1C | 0.889%
33 | O=C(c1ccc(-n2ccnc2)nc1)N1CCN2CCCCC2C1 (configuration not stated) | -5.95%
34 | Cc1cnn(CCNCC(O)COc2cccc(C(F)(F)F)c2)c1 (configuration not stated) | -21.7%
35 | CCc1nnc2n1CCN(C(=O)CCc1ccc3c(c1)OCO3)C2 | -2.62%
36 | Cc1ccc(C2CCCN2S(=O)(=O)N(C)Cc2cnccn2)o1 (configuration not stated) | 0.78%
37 | CCS(=O)(=O)c1ccc(N2CCC(NC(=O)C3CCCCC3)CC2)cc1 | 12%
38 | CN(Cc1noc(C(C)(C)C)n1)CC1CCN(CCO)CC1 | 7.17%
39 | Cc1cc2n(n1)CC(CNCCNC(=O)c1ccc(F)cc1)CN2 (configuration not stated) | 6.15%
40 | CC(=O)N1CCc2cc(Cl)cc(Cl)c2C1 | 11.2%
41 | CCC(=O)N(CC)C(c1cccnc1)c1ccc2c(c1)CCO2 (configuration not stated) | 2.94%
42 | CCCNC(=O)c1cc(Br)cc(S(=O)(=O)N2CCOCC2)c1F | -5.12%
43 | CCOc1ccccc1C(CC(=O)Nc1ccccc1)NC(C)=O (configuration not stated) | -2.86%
44 | CNS(=O)(=O)c1ccc(CNC(=O)c2cc(-c3ccccn3)no2)cc1 | -11.4%
45 | CCc1cc(N2CCC(NC(=O)CCC3CCCO3)CC2)ncn1 (configuration not stated) | 8.31%
46 | CC(C)c1ccc(S(=O)(=O)NC2(CC(N)=O)CCC2)cc1 | -2.77%

Row | Compound | cytotoxicity at 10 µM
47 | CCCN(C(=O)CNC1CCc2ncnn2C1)C1=CCCCC1 (configuration not stated) | 1.76%
48 | O=C(Nc1nccs1)C1CCN(Cc2cccc3c2OCCO3)CC1 | -1.95%
49 | CC(C)c1ncc(Cl)c(C(=O)N2CCN3CCCCC3C2)n1 (configuration not stated) | 4.77%
50 | O=S(=O)(NCc1ccc(S(=O)(=O)N2CCCC2)s1)c1ccc(Cl)cc1 | -44%
51 | CC(C)c1noc(OCc2cccc(S(=O)(=O)N(C)C)c2)n1 | -45.9%
52 | CN(CCN1CCOC1=O)CC(=O)Nc1ccc(Cl)c(Cl)c1 | -52.4%
53 | Cc1ncc(CN(C)CC(O)c2cccc(C(F)(F)F)c2)s1 (configuration not stated) | 1.86%
54 | COc1c(CNC2CCCc3ccccc32)c(C)nn1C (configuration not stated) | -0.808%
55 | COc1ccc(CC(=O)N2CC[C@@H]3CN(C)S(=O)(=O)[C@@H]3CC2)cc1 | 4.33%
56 | COCCN(C)C(=O)c1cc2c(s1)CCN2C(=O)C1CC1 | -7.38%
57 | Cn1nnc2c1C(COCC1CC1)CN(C(=O)C1=CCCC1)C2 (configuration not stated) | -102%
58 | O=C(C1CCOCC1)N1CC[C@H](O)[C@@H]1Cc1cccnc1 | -104%
59 | COCC(=O)N1CC[C@@H](O)[C@@H]1Cc1ccccc1 | -1.26%
60 | Cc1ocnc1C(=O)N1CCN(CCOc2ccccc2)CC1 | 1.12%
61 | CCc1ncc(CN2CCC(CCc3ccccc3)CC2)cn1 | -175%
62 | CC1CCN(S(=O)(=O)N2C[C@H](c3ccccc3)[C@@H](N)C2)CC1 | -12.1%
63 | CCc1ncc(C(=O)N2CCCN(C3CCCCC3)CC2)cn1 | -5.1%
64 | CCCN1CCN(C(=O)c2ccc(Cl)cn2)[C@H]2CS(=O)(=O)C[C@H]21 | -4.15%
65 | N[C@H]1CN(C(=O)CCc2ccccn2)C[C@@H]1c1ccccc1 | -0.23%
66 | CCOCc1nc2c(c(NC(CC)c3ccncc3)n1)CCNCC2 (configuration not stated) | -0.0944%
67 | COc1cc(F)ccc1-c1cc(CO)ccn1 | 6.58%
68 | COc1cc(C)ccc1OCc1nc(C(=O)N2CCCC2)co1 | -42.5%
69 | CC(=O)Nc1ccc2nc(-c3nccn3CC(C)(C)CO)ccc2c1 | 3.89%

Row | Compound | cytotoxicity at 10 µM
70 | c1cn(CC2CC2)c(C2CCN(CCC3CCOC3)CC2)n1 (configuration not stated) | -8.64%
71 | CCCN(Cc1ccc(OC)nc1)Cc1ccccc1OC | -5.85%
72 | O=C(Nc1cccc2c1CCCC2)c1cccc(CN2CC[C@H](O)C2)c1 | -9.32%
73 | c1ccc(COC2CCN(Cc3cc4n(n3)CCCNC4)CC2)nc1 | 2.59%
74 | COC(=O)CC1CCN(C(=O)Nc2ccc(-c3ccn[nH]3)cc2)C1 (configuration not stated) | 3.57%
75 | CCN1CCN(C2(C(=O)NC3CCCC3)Cc3ccccc3C2)CC1 | -13.8%
76 | Cc1cccc2[nH]c(C3CCCN(Cc4ccccc4C(=O)O)C3)nc12 (configuration not stated) | 7.28%
77 | C[C@@H]1CN(C(=O)CCCN2CCOCC2)C[C@@]1(O)C1CC1 | 4.39%
78 | Cc1cc(C(=O)N2CCCC3(CN(C)C(=O)O3)C2)c2ccc(F)cc2n1 (configuration not stated) | 3.05%
79 | Cc1ccsc1CN1CCC(c2cc(C(C)C)n[nH]2)CC1 | 1.13%
80 | O=C(C1CNCCO1)N1CCCC(c2ccccc2)(c2ccccc2)C1 (configuration not stated) | 12.2%
81 | Cc1nc(-c2cccc(N3CCC(NC4CCOCC4)CC3)c2)cs1 | -10.1%
82 | CCOc1ccccc1C(=O)N1CCCC(O)(CN(C)C)C1 (configuration not stated) | -1.73%
83 | O=C(O)c1cccnc1CN1CCCCC1CCc1ccccn1 (configuration not stated) | 7.4%
84 | Cn1ccnc1CN1CCCC(CCc2ccc(F)c(F)c2)C1 (configuration not stated) | -6.9%
85 | OCCNc1cc(-c2nccnc2N2CCCC2)c2cc[nH]c2n1 | -7.57%
86 | CN(c1ccncn1)C1CC2(CCN(C(=O)CCc3cccs3)C2)C1 (configuration not stated) | -1.34%
87 | CCc1nc(C2CCCN(C(=O)c3ccccc3O)C2)no1 (configuration not stated) | -7.39%
88 | O=C(NCC(=O)N1CCCC1)c1nn(-c2ccccc2F)cc1O | 6.53%
89 | O=C(O)c1cccc(S(=O)(=O)N2CCOc3ccccc32)c1 | -5.92%
90 | Cc1cc(C)n(-c2ccc(CNCc3ccc(F)cc3F)cn2)n1 | -12.2%
91 | O=C(CCc1ccco1)N1CCCC(n2cccn2)C1 (configuration not stated) | -8.8%
92 | CCNc1cc2c(nn1)CCN(C(=O)c1ccsc1)C2 | -13.7%

Row | Compound | cytotoxicity at 10 µM
93 | CN1CCN(c2cc(CNC(=O)Cn3cccn3)ccn2)CC1 | -11.6%
94 | Cc1csc(N2CCCN(C(=O)c3csc(C)n3)CC2)n1 | -3.96%
95 | CCc1noc(C(C)N2CCC(O)CC2)n1 (configuration not stated) | 0.26%
96 | CCn1ccnc1CN1CCOC(Cn2cccn2)C1 (configuration not stated) | -14.7%
97 | Cc1ccc(NS(=O)(=O)c2cc3c(c(C(=O)O)c2)OCCO3)cc1C | -15.3%
98 | COc1ccnc(N2CCN(C(=O)CN3CCCC3=O)CC2)n1 | -5.21%
99 | CN(C)C1CCN(C(=O)c2ccc(Cn3ccccc3=O)o2)CC1 | -2.11%
100 | Cc1csc(N2CCCN(C(=O)c3c(C)oc(C)c3C)CC2)n1 | 3.75%
101 | Cc1nc(C2CCCN2Cc2ncc(C(C)C)o2)no1 (configuration not stated) | 4.31%
102 | CC1CCN(S(=O)(=O)NCc2ccccc2Cn2cncn2)CC1 | -2.72%
103 | COCCOc1ncccc1CNCc1c(C)nn(C)c1N(C)C | -9.36%
104 | CCc1n[nH]c(C2CN(C(=O)c3nc(C)ncc3Cl)CCO2)n1 (configuration not stated) | -7.25%
105 | Cc1cnn(CC2CCCN2Cc2nc3ccccc3nc2C)c1 (configuration not stated) | -1.35%
106 | Cc1cc(N2CCN(Cc3ccnn3C)CC2)cc(C2CCCN2)n1 (configuration not stated) | 6.97%
107 | CCC(CN1CCN(C)CC1)NC(=O)C1(c2cccc(F)c2)CC1 (configuration not stated) | 3.54%
108 | CN(C)C(=O)COC1COC2(CCN(CC3CC3)CC2)C1 (configuration not stated) | -108%
109 | CN(C)C(=O)C1CCN(C2CCN(CC3CC3)CC2)CC1 | 4.55%
110 | Cc1cccc(CN2CCN3C[C@H](Oc4cncnc4)C[C@H]3C2)n1 | -91.9%
111 | CN(C)CCn1c2c(ccc1=O)CC(NC(=O)c1ccsc1)CC2 (configuration not stated) | 2.15%
112 | O[C@@H]1CC(CNCc2cccc(Cl)c2)(COc2cccnc2)C[C@@H]1O (some centres not stated) | -1.29%
